# According to ChEMBL document CHEMBL1146721, “Discovery and structure-activity relationship of coumarin derivatives as TNF-alpha inhibitors” (Bioorg Med Chem Lett, 2004):
# Tested on: PBMC
# Assay: In vitro inhibition of tumor necrosis factor alpha production in LPS-challenged human peripheral blood mononuclear cells
# Format: functional, cell-based
# Details: not given
# Summary of the method: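 Human PBMC at 5 × 10⁵ cells/mL in RPMI1640 with 5% heat-inactivated FCS and antibiotics, pretreated with compound in DMSO for 60 min at 37 °C. Then stimulated with Salmonella minnesota R595 LPS (final 100 ng/mL) and cultured overnight. Supernatant TNF-α measured by human TNF-α ELISA; IC50 derived.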
row,SMILES,IC50
1,Cc1c(Cc2ccccc2)c(=O)oc2c(C)c(OC(=O)N(C)C)ccc12,10.3 µM
2,Cc1c(Cc2ccccc2)c(=O)oc2cc(OC(=O)N(C)C)c(I)cc12,0.06 µM
3,CN(C)C(=O)Oc1ccc2c(CC(O)c3ccc(C#N)cc3)c(Cc3ccccc3)c(=O)oc2c1 (stereo not drawn),28.3 µM
4,Cc1c(Cc2cccnc2)c(=O)oc2cc(OC(=O)N(C)C)ccc12,2.7 µM
5,Cc1c(-c2ccc(N)cc2)c(=O)oc2cc(OC(=O)N(C)C)ccc12,5.2 µM
6,CN(C)C(=O)Oc1ccc2c(-c3ccc(F)cc3)c(Cc3ccccc3)c(=O)oc2c1,41.7 µM
7,Cc1c(Cc2ccccc2)c(=O)oc2cc(OC(=O)N(C)C)c(C#N)cc12,0.85 µM
8,CN(C)C(=O)Oc1ccc2cc(Cc3ccccc3)c(=O)oc2c1,> 50 µM
9,CCc1c(Cc2ccccc2)c(=O)oc2cc(OC(=O)N(C)C)ccc12,1.7 µM
10,C=CCCC(O)Cc1c(Cc2ccccc2)c(=O)oc2cc(OC(=O)N(C)C)ccc12 (stereo not drawn),48.4 µM
11,Cc1c(Cc2ccccc2)c(=O)oc2cc(OC(=O)N(C)C)c(C(=O)O)cc12,> 50 µM
12,CCOC(=O)CC(=O)Nc1cccc(Cc2c(C)c3cc(Cl)c(OC(=O)N(C)C)cc3oc2=O)c1,0.05 µM
13,CN(C)C(=O)Oc1ccc2c(CCO)c(Cc3ccccc3)c(=O)oc2c1,2.1 µM
14,CN(C)C(=O)Oc1ccc2c(CCc3ccccc3)c(Cc3ccccc3)c(=O)oc2c1,> 50 µM
15,COC(=O)c1ccc(-c2c(C)c3ccc(OC(=O)N(C)C)cc3oc2=O)cc1,≥ 50 µM
16,CN(C)C(=O)Oc1ccc2c(C(F)(F)F)c(Cc3ccc(F)cc3)c(=O)oc2c1,> 50 µM
17,COc1cc2c(C)c(Cc3ccccc3)c(=O)oc2cc1OC(=O)N(C)C,0.58 µM
18,Cc1c(CCc2ccccc2)c(=O)oc2cc(OC(=O)N(C)C)ccc12,> 50 µM
19,CN(C)C(=O)Oc1ccc2c(CC(O)c3nccs3)c(Cc3ccccc3)c(=O)oc2c1 (stereo not drawn),16.5 µM
20,Cc1c(Cc2ccccc2)c(=O)oc2cc(OC(=O)N(C)C)c([N+](=O)[O-])cc12,0.12 µM
21,CCCCCc1c(C)c2ccc(OC(=O)N(C)C)cc2oc1=O,22.8 µM

row,SMILES,IC50
1,COc1cc(OC(=O)N(C)C)cc2oc(=O)c(Cc3ccccc3)c(C)c12,> 50 µM
2,Cc1c(Cc2ccccc2)c(=O)oc2cc(OC(=O)N(C)C)c(C=O)cc12,9.8 µM
3,Cc1c(CN2CCOCC2)c(=O)oc2cc(OC(=O)N(C)C)ccc12,> 50 µM
4,Cc1cc(=O)oc2cc(OC(=O)N(C)C)ccc12,> 50 µM
5,Cc1c(CN2CCCCC2)c(=O)oc2cc(OC(=O)N(C)C)ccc12,> 50 µM
6,CCc1cc2c(C)c(Cc3ccccc3)c(=O)oc2cc1OC(=O)N(C)C,4.6 µM
7,CN(C)C(=O)Oc1ccc2c(C(=O)O)c(Cc3ccccc3)c(=O)oc2c1,> 50 µM
8,Cc1c(CC2CCCCC2)c(=O)oc2cc(OC(=O)N(C)C)ccc12,7.2 µM
9,Cc1c(Cc2ccccn2)c(=O)oc2cc(OC(=O)N(C)C)ccc12,6.5 µM
10,CN(C)C(=O)Oc1ccc2c(CC(O)C3CCCCC3)c(Cc3ccccc3)c(=O)oc2c1 (stereo not drawn),> 50 µM
11,Cc1c(-c2cccc(C(F)(F)F)c2)c(=O)oc2cc(OC(=O)N(C)C)ccc12,> 50 µM
12,CN(C)C(=O)Oc1ccc2c(-c3ccncc3)c(Cc3ccccc3)c(=O)oc2c1,4.9 µM
13,Cc1c(Cc2ccc(F)cc2)c(=O)oc2cc(OC(=O)N(C)C)ccc12,0.32 µM
14,CN(C)C(=O)Oc1ccc2c(-c3ccccc3F)c(Cc3ccccc3)c(=O)oc2c1,4.9 µM
15,CN(C)C(=O)Oc1ccc2c(-c3ccccc3)c(Cc3ccc(F)cc3)c(=O)oc2c1,1.7 µM
16,Cc1c(-c2ccc(C(F)(F)F)cc2)c(=O)oc2cc(OC(=O)N(C)C)ccc12,> 50 µM
17,Cc1c(C)c2ccc(OC(=O)N(C)C)cc2oc1=O,≥ 50 µM
18,COc1ccccc1-c1c(C)c2ccc(OC(=O)N(C)C)cc2oc1=O,7.5 µM
19,COC(=O)c1cccc(-c2c(C)c3ccc(OC(=O)N(C)C)cc3oc2=O)c1,1.7 µM
20,Cc1c(Cc2ccccc2)c(=O)oc2cc(OC(=O)N(C)C)c(C(C)C)cc12,40.1 µM
21,Cc1cc2c(C)c(Cc3ccccc3)c(=O)oc2cc1OC(=O)N(C)C,0.4 µM

row,SMILES,IC50
1,CCCCCCc1c(C)c2ccc(OC(=O)N(C)C)cc2oc1=O,25.4 µM
2,CCCCc1c(C)c2ccc(OC(=O)N(C)C)cc2oc1=O,24.7 µM
3,Cc1c(-c2ccccc2)c(=O)oc2cc(OC(=O)N(C)C)ccc12,> 50 µM
4,Cc1c(Cc2ccccc2)c(=O)oc2cc(OC(=O)N(C)C)c(Cl)cc12,0.09 µM
5,CCCc1c(Cc2ccccc2)c(=O)oc2cc(OC(=O)N(C)C)ccc12,0.78 µM
6,CN(C)C(=O)Oc1ccc2c(-c3ccccn3)c(Cc3ccccc3)c(=O)oc2c1,18.7 µM
7,COc1cccc(-c2c(C)c3ccc(OC(=O)N(C)C)cc3oc2=O)c1,3.2 µM
8,Cc1c(Cc2ccccc2)c(=O)oc2cc(OC(=O)N(C)C)cc(F)c12,0.44 µM
9,CC(=O)Nc1cccc(Cc2c(C)c3cc(Cl)c(OC(=O)N(C)C)cc3oc2=O)c1,0.31 µM
10,Cc1c(-c2cccc(N)c2)c(=O)oc2cc(OC(=O)N(C)C)ccc12,2.7 µM
11,Cc1c(Cc2ccncc2)c(=O)oc2cc(OC(=O)N(C)C)c(Cl)cc12,0.13 µM
12,CN(C)C(=O)Oc1ccc2c(-c3ccc(C(F)(F)F)cc3)c(Cc3ccccc3)c(=O)oc2c1,> 50 µM
13,CN(C)C(=O)Oc1ccc2c(-c3cccc(C(F)(F)F)c3)c(Cc3ccccc3)c(=O)oc2c1,> 50 µM
14,Cc1c(Cc2ccccc2)c(=O)oc2cc(OC(=O)N(C)C)ccc12,1.8 µM
15,Cc1c(Cc2cccnc2)c(=O)oc2cc(OC(=O)N(C)C)c(Cl)cc12,0.45 µM
16,Cc1c(-c2ccccc2N)c(=O)oc2cc(OC(=O)N(C)C)ccc12,2.1 µM
17,Cc1c(Cc2ccncc2)c(=O)oc2cc(OC(=O)N(C)C)ccc12,1.3 µM
18,Cc1c(Cc2ccccc2)c(=O)oc2cc(OC(=O)N(C)C)c(Br)cc12,0.06 µM
19,Cc1c(-c2ccccc2C(F)(F)F)c(=O)oc2cc(OC(=O)N(C)C)ccc12,≥ 50 µM
20,COc1ccc(-c2c(C)c3ccc(OC(=O)N(C)C)cc3oc2=O)cc1,5.6 µM
21,CCCc1c(Cc2ccc(F)cc2)c(=O)oc2cc(OC(=O)N(C)C)ccc12,1.2 µM

# Tested on: Rattus norvegicus
# Assay: Tested in vivo for inhibition of serum tumor necrosis factor alpha production in rats at 100 ug/kg subcutaneous dose
# Format: functional
# Details: sc
# Summary of the method: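 LPS (E. coli B055/B5, 0.1 mg/kg) challenge given […] subcutaneous test compound, usually in 20% EtOH/80% PEG400; pyridine-containing compounds were given in saline as HCl salts formed in situ. Serum TNF-α was measured by ELISA 90 min later. Percent inhibition was calculated against an untreated control.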
row,SMILES,inhibition in vivo at 0.1 mg/kg
1,C[C@@H]1C[C@H]2[C@@H]3CCC4=CC(=O)C=C[C@]4(C)[C@@]3(F)[C@@H](O)C[C@]2(C)[C@@]1(O)C(=O)CO [DEXAMETHASONE],99%

# Tested on: Rattus norvegicus
# Assay: Tested in vivo for inhibition of serum tumor necrosis factor alpha production in rats at 100 mg/kg subcutaneous dose
# Format: functional
# Details: sc
# Summary of the method: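 LPS (E. coli B055/B5, 0.1 mg/kg) challenge given […] sc compound, usually in 20% EtOH/80% PEG400; pyridine-containing compounds given in saline as in situ HCl salts. Serum TNF-α measured by ELISA 90 min later. Percent inhibition at 100 mg/kg calculated against an untreated control.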
row,SMILES,inhibition in vivo at 100 mg/kg
1,Cc1c(Cc2cccnc2)c(=O)oc2cc(OC(=O)N(C)C)ccc12,86%
2,Cc1c(Cc2ccc(F)cc2)c(=O)oc2cc(OC(=O)N(C)C)ccc12,42%
3,Cc1c(Cc2ccccc2)c(=O)oc2cc(OC(=O)N(C)C)c(Cl)cc12,57%
4,Cc1c(Cc2cccnc2)c(=O)oc2cc(OC(=O)N(C)C)c(Cl)cc12,86%
